Assay results reported in ChEMBL document CHEMBL1671840, “Design, Synthesis, and Preclinical Characterization of the Selective Androgen Receptor Modulator (SARM) RAD140” (ACS Med Chem Lett, 2011).
Activity calls are given as the source filed them. No cut-off for these calls is given here.

Tests used:
[1] = Oral bioavailability in rat; format: ADME, organism-based; conditions: in vivo
[2] = Half life in rat microsomes; format: ADME, Microsome
[3] = Half life in monkey microsomes; format: ADME, Macaca mulatta, Microsome; conditions: rhesus monkey
[4] = Half life in human microsomes; format: ADME, Microsome
[5] = Oral bioavailability in monkey; format: ADME, organism-based, Macaca mulatta; conditions: rhesus monkey, in vivo
Androgen receptor = target: T1, Androgen receptor (Homo sapiens, UniProt P10275); experiment: Displacement of fluorescent-tagged R1881 from androgen receptor after 4 hrs by fluorometric assay
T1 sequence (P10275 whole entry): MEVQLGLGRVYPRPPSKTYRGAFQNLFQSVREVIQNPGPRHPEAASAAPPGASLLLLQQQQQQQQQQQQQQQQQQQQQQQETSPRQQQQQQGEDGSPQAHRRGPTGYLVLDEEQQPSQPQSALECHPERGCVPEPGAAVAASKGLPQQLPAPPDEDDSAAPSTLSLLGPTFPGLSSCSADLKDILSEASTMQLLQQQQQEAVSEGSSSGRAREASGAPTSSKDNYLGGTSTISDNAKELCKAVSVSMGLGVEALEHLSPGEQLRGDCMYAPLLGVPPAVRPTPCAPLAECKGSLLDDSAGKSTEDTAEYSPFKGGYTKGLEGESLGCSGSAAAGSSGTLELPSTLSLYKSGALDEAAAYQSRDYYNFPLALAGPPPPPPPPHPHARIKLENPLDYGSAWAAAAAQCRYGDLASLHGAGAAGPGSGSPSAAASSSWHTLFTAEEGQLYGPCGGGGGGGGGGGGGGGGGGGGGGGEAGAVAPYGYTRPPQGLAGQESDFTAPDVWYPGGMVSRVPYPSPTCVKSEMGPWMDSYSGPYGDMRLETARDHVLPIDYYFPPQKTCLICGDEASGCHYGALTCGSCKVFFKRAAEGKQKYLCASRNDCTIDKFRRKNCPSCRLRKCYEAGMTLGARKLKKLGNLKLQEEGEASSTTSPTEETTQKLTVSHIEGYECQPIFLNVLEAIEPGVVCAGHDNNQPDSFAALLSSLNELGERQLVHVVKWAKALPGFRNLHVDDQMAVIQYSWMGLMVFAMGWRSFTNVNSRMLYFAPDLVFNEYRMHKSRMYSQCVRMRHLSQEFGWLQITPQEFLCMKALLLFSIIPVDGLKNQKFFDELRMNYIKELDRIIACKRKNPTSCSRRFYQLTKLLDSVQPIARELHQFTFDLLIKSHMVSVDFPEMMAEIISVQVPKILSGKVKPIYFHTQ

Progesterone receptor = target: T2, Progesterone receptor (Homo sapiens, UniProt P06401); experiment: Binding affinity to progesterone receptor
T2 sequence (P06401 whole entry): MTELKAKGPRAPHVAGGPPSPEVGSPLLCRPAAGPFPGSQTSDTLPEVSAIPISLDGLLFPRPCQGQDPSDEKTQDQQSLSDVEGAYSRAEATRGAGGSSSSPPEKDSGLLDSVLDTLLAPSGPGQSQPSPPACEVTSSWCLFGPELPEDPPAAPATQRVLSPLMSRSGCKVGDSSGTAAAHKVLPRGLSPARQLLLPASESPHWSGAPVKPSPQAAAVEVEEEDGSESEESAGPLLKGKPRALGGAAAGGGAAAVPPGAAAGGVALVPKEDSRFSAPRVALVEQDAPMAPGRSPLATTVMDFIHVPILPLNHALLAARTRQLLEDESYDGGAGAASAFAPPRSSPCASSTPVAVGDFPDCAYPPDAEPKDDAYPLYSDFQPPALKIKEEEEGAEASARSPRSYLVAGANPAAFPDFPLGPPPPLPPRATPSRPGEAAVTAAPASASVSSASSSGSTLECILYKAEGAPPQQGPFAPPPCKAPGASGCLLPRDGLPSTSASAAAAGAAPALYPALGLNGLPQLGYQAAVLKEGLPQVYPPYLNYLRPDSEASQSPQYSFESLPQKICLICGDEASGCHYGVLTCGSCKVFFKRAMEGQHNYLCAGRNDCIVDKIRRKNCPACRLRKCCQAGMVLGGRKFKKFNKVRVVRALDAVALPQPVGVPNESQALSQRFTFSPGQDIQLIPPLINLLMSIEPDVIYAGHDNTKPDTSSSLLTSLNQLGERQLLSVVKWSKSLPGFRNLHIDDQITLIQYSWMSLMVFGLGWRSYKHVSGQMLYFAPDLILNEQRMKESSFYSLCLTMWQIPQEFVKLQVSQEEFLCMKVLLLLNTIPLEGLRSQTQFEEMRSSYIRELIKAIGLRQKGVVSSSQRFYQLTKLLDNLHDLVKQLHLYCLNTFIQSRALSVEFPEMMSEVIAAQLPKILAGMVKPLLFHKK

Rattus norvegicus [6] = experiment: Androgenic activity in young intact rat assessed as increase of prostate weight at 30 mg/kg, po qd for 11 days; format: functional, organism-based; design: dose 30 mg/kg; conditions: Prostate gland
Rattus norvegicus [7] = experiment: Androgenic activity in young intact rat assessed as increase of levator ani bulbocavernosus muscle weight at 0.1 mg/kg, po qd for 11 days; format: functional, organism-based; design: dose 0.1 mg/kg; conditions: Muscle tissue
Rattus norvegicus [8] = experiment: Androgenic activity in castrated immature rat assessed as increase of levator ani bulbocavernosus muscle weight at 0.03 mg/kg, po qd for 11 days; format: functional, organism-based; design: dose 0.03 mg/kg; conditions: Muscle tissue
Rattus norvegicus [9] = experiment: Androgenic activity in castrated immature rat assessed as increase of levator ani bulbocavernosus muscle weight at 0.3 mg/kg, po qd for 11 days; format: functional, organism-based; design: dose 0.3 mg/kg; conditions: Muscle tissue
Rattus norvegicus [10] = experiment: Androgenic activity in young intact rat assessed as increase of levator ani bulbocavernosus muscle weight at 0.3 mg/kg, po qd for 11 days; format: functional, organism-based; design: dose 0.3 mg/kg; conditions: Muscle tissue
Rattus norvegicus [11] = experiment: Androgenic activity in young intact rat assessed as increase of levator ani bulbocavernosus muscle weight at 0.5 mg/kg, sc qd for 11 days; format: functional, organism-based; design: dose 0.5 mg/kg; conditions: Muscle tissue
Rattus norvegicus [12] = experiment: Androgenic activity in young intact rat assessed as increase of prostate weight at 0.5 mg/kg, sc qd for 11 days; format: functional, organism-based; design: dose 0.5 mg/kg; conditions: Prostate gland
Cynomolgus monkey [13] = experiment: Androgenic activity in cynomolgus monkey assessed as increase of body weight at 0.1 mg/kg, po qd for 28 days; format: functional, Macaca fascicularis
In short: (§1)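 Monkeys in groups of 3, grouped from day -21 and weighed at each time point. Oral dosing at 0.01, 0.1 or 1 mg/kg for 28 days, then 21 days off-dose. Each animal's weight change over the pre-dose weeks served as baseline; baseline-subtracted change from day -1 to day 29 was tested statistically.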

Cynomolgus monkey [14] = experiment: Androgenic activity in cynomolgus monkey assessed as increase of body weight at 1 mg/kg, po qd for 28 days; format: functional, organism-based; design: dose 1 mg/kg; conditions: Macaca fascicularis; in short: as §1
Cynomolgus monkey [15] = experiment: Androgenic activity in cynomolgus monkey assessed as effect on lean tissue weight at up to 1 mg/kg, po qd for 28 days measured after 24 hrs of last post dose; format: functional, organism-based; design: dose 1 mg/kg; conditions: Macaca fascicularis
In short: (§2)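 Monkeys, 3 per group, dosed orally at 0.01, 0.1 or 1 mg/kg for 28 days. DEXA scans on day -2 and day 29 gave fat and lean tissue mass. Mean change per group, with SD.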

Cynomolgus monkey [16] = experiment: Androgenic activity in cynomolgus monkey assessed as effect on fat mass at up to 1 mg/kg, po qd for 28 days measured after 24 hrs of last post dose; format: functional, organism-based; design: dose 1 mg/kg; conditions: Macaca fascicularis; in short: as §2

Cc1c(N[C@@H](c2nnc(-c3ccccc3)o2)[C@H](C)O)ccc(C#N)c1Cl
bioavailability [1]: < 5%

Cc1c(N[C@@H](c2nnc(-c3ccc(C#N)cc3)o2)[C@H](C)O)ccc(C#N)c1Cl [RAD-140]
bioavailability [1]: 27%
half-life [2]: > 2 h
half-life [3]: > 2 h
half-life [4]: > 2 h
bioavailability [5]: 65%
Ki (Androgen receptor): 7 nM
IC50 (Progesterone receptor): 750 nM
Activity (Rattus norvegicus [6]): inactive
Activity (Rattus norvegicus [7]): Active
Activity (Rattus norvegicus [8]): Active
Activity (Rattus norvegicus [9]): Active
Activity (Rattus norvegicus [10]): Active
Activity (Rattus norvegicus [11]): Active
Activity (Rattus norvegicus [12]): Active
Activity (Cynomolgus monkey [13]): 10%
Activity (Cynomolgus monkey [14]): Active
Activity (Cynomolgus monkey [15]): inactive
Activity (Cynomolgus monkey [16]): inactive
